For assay [1], the system named is HepG2. The assay can be described thus: Cytotoxicity against human HepG2 cells after 48 hrs by MTT assay. The following applies: HepG2, 48 h. The class given is cell-based. The method in brief: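 HepG2 cytotoxicity was read by an MTT assay adapted to 384-well format. IC50 was fitted by nonlinear regression (sigmoidal dose-response, variable slope).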
On the technique in general: Formazan colour is commonly taken as a measure of viable cells.

The subject of assay [2] is Trypanosoma brucei brucei. The assay can be described thus: Antitrypanosomal activity against bloodstream form Trypanosoma brucei brucei Lister 427 after 48 hrs by hemocytometer. The class given is functional, organism-based. The following applies: Lister 427, 48 h. The method in brief:
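Bloodstream Lister 427 cells were seeded at 2 × 10^3 cells/ml in HMI-9 medium and given drug from 200X DMSO stocks, with DMSO as control. Three independent experiments, each dose in duplicate (n = 6).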

A value given as a limit tells only on which side of the number the result lay.

Consider `O=S(=O)(c1cccc(-c2ccc3ncnc(Nc4ccc(OCc5cccc(F)c5)c(Cl)c4)c3c2)c1)N1CCOCC1`, for which the IC50 (usually the concentration that gives 50% inhibition) in assay [1] is over 15 µM. For `O=S(=O)(c1ccc(-c2ccc3ncnc(Nc4ccc(OCc5cccc(F)c5)cc4)c3c2)cc1)N1CCOCC1`, the EC50 (commonly the midpoint of the concentration-response curve) in assay [2] was determined as 650 nM. Moreover, the IC50 in assay [1] was over 15 µM.

For `O=S(=O)(c1ccc(-c2ccc3ncnc(Nc4ccc(OCc5cccc(F)c5F)c(Cl)c4)c3c2)cc1)N1CCOCC1`, the EC50 in assay [2] amounted to 820 nM. This compound gave an IC50 in assay [1] of over 15 µM. Compound `CCCS(=O)(=O)CCNCc1ccc(-c2ccc3ncnc(Nc4ccc(OCc5cccc(F)c5)c(Cl)c4)c3c2)o1` came in with a concentration giving a half-maximal response (EC50) in assay [2] of 430 nM. `CC(C)S(=O)(=O)CCNCc1ccc(-c2ccc3ncnc(Nc4ccc(OCc5cccc(F)c5)c(Cl)c4)c3c2)o1` registered an EC50 in assay [2] of 480 nM. On the same count and under the same terms, the value for `Cc1ccc(-c2ccc3ncnc(Nc4ccc(OCc5cccc(F)c5)c(Cl)c4)c3c2)c2ccccc12` was 2270 nM. Same read-out and setting: the figure for `CS(=O)(=O)CCNCc1ccc(-c2ccc3ncnc(Nc4ccc(OCc5ccccc5)c(Br)c4)c3c2)o1` is 560 nM; for `NCCCC(N)(C(=O)O)C(F)F` (configuration not stated) [EFLORNITHINE] it is 16400 nM. Consider `O=S(=O)(c1ccc(-c2ccc3ncnc(Nc4ccc(OCc5cccc(Cl)c5)c(Cl)c4)c3c2)cc1)N1CCOCC1`, for which, in assay [2], the concentration giving a half-maximal response (EC50) amounted to 660 nM. Besides, the half-inhibitory concentration (IC50) in assay [1] was over 15 µM. On the same counts, the results for `O=S(=O)(c1ccc(-c2ccc3ncnc(Nc4ccc(OCc5cccc(Br)c5)c(Cl)c4)c3c2)cc1)N1CCOCC1` are 680 nM and over 15 µM. The corresponding values for `Cc1ccc(Nc2ncnc3ccc(-c4ccc(S(=O)(=O)N5CCOCC5)cc4)cc23)cc1` are 1150 nM and over 15 µM. In assay [2], `Fc1cccc(COc2ccc(Nc3ncnc4ccc(-c5cccc(CN6CCOCC6)c5)cc34)cc2Cl)c1` registered an EC50 of 360 nM. `O=C(c1ccc(-c2ccc3ncnc(Nc4ccc(OCc5cccc(F)c5)c(Cl)c4)c3c2)cc1)N1CCCCC1`: in assay [2], it took 940 nM to reach a half-maximal effect (EC50). On the same count and under the same terms, the value for `Fc1cccc(COc2ccc(Nc3ncnc4ccc(-c5cccc6ncccc56)cc34)cc2Cl)c1` was 4530 nM.

As for `CS(=O)(=O)CCN(CC#N)Cc1ccc(-c2ccc3ncnc(Nc4ccc(OCc5cccc(F)c5)c(Cl)c4)c3c2)o1` [GW616030X], the response in assay [2] was half-maximal at 520 nM (EC50). In turn, `Fc1cccc(COc2ccc(Nc3ncnc4ccc(-c5cccc(CN6CCCCC6)c5)cc34)cc2Cl)c1` gave an EC50 in assay [2] of 650 nM. Consider `CS(=O)(=O)c1ccc(-c2ccc3ncnc(Nc4ccc(OCc5cccc(F)c5)c(Cl)c4)c3c2)cc1`, for which a half-maximal effect in assay [2] (EC50) was put at 900 nM. The compound further came in with an IC50 in assay [1] of over 15 µM.

In assay [2], `O=S(=O)(c1ccc(-c2ccc3ncnc(Nc4ccc(OCc5ccccc5)c(Cl)c4)c3c2)cc1)N1CCOCC1` showed an EC50 of 1350 nM. This compound registered an IC50 in assay [1] of over 15 µM. The compound `CC(C)(C)NS(=O)(=O)c1ccccc1-c1ccc2ncnc(Nc3ccc(OCc4cccc(F)c4)c(Cl)c3)c2c1` returned an EC50 in assay [2] of 4660 nM. In assay [2], `CS(=O)(=O)CCN(Cc1ccccc1)Cc1ccc(-c2ccc3ncnc(Nc4ccc(OCc5cccc(F)c5)c(Cl)c4)c3c2)o1` registered an EC50 of 1510 nM. Compared with the last compound, the EC50 is about 3.1-fold lower.

On to `O=S(=O)(c1ccc(-c2ccc3ncnc(Nc4ccc(OCc5cccc(F)c5)c(Cl)c4)c3c2)cc1)N1CCNCC1`, for which a half-maximal effect in assay [2] (EC50) was put at 280 nM. Besides, in assay [1], the IC50 worked out at 3.32 µM. `Nc1nc(N)nc(Nc2ccc([As]3SCC(CO)S3)cc2)n1` (configuration not stated) [MELARSOPROL] came in with an EC50 in assay [2] of 6.3 nM. This counts as single-digit nanomolar. In the case of `Oc1ccc(-c2ccc3ncnc(Nc4ccc(OCc5cccc(F)c5)c(Cl)c4)c3c2)cc1`, the EC50 in assay [2] turned out to be 6450 nM.

With `c1ccc(Nc2ncnc3ccc(-c4cccc(N5CCOCC5)c4)cc23)cc1`, in assay [2], the midpoint of the response, the EC50, lay at 11000 nM. In assay [1], this compound came in with an IC50 of 7.02 µM. The corresponding values for `O=S(=O)(c1ccc(-c2ccc3ncnc(Nc4ccc(OCc5cccc(F)c5)c(Cl)c4)c3c2)cc1)N1CCSCC1` are 470 nM and over 15 µM. The compound `O=S(=O)(c1ccc(-c2ccc3ncnc(Nc4ccc(OCc5cccc(F)c5)c(Cl)c4)c3c2)cc1)N1CCCC1` gave an EC50 in assay [2] of 350 nM. In addition, the IC50 in assay [1] was over 15 µM. As for `O=S(=O)(c1ccc(-c2ccc3ncnc(Nc4ccc(OCc5ccc(F)cc5)c(Cl)c4)c3c2)cc1)N1CCOCC1`, the EC50 in assay [2] was 1340 nM. Moreover, in assay [1], the half-maximal inhibitory concentration (IC50) is over 15 µM. For the compound `O=C(c1cccc(-c2ccc3ncnc(Nc4ccc(OCc5cccc(F)c5)c(Cl)c4)c3c2)c1)N1CCCCC1`, the EC50 in assay [2] turned out to be 140 nM. In assay [1], this compound yielded an IC50 of over 6 µM.

As for `CS(=O)(=O)c1cccc(-c2ccc3ncnc(Nc4ccc(OCc5cccc(F)c5)c(Cl)c4)c3c2)c1`, the half-maximal effective concentration (EC50) in assay [2] was found to be 3210 nM. In assay [1], the IC50 was over 15 µM.

In assay [2], `O=C(c1ccc(-c2ccc3ncnc(Nc4ccc(OCc5cccc(F)c5)c(Cl)c4)c3c2)cc1)N1CCOCC1` had a concentration giving a half-maximal response (EC50) of 1210 nM. Same read-out and setting: the figure for `O=S1(=O)CCN(Cc2ccc(-c3ccc4ncnc(Nc5ccc(OCc6ccccc6)c(Cl)c5)c4c3)o2)CC1` is 410 nM.

Consider `Fc1cccc(COc2ccc(Nc3ncnc4ccc(-c5ccc(CN6CCOCC6)cc5)cc34)cc2Cl)c1`, for which, in assay [2], a half-maximal effect (EC50) was put at 990 nM. In assay [1], this compound showed an IC50 of 12.9 µM. On the same counts, the results for `Fc1cccc(COc2ccc(Nc3ncnc4ccc(-c5ccc(N6CCOCC6)cc5)cc34)cc2Cl)c1` are 1910 nM and 9.6 µM. On the same counts, the results for `O=S(=O)(c1ccc(-c2ccc3ncnc(Nc4ccc(O)c(Cl)c4)c3c2)cc1)N1CCOCC1` are 1060 nM and over 15 µM. In assay [2], `CN1CCN(S(=O)(=O)c2ccc(-c3ccc4ncnc(Nc5ccc(OCc6cccc(F)c6)c(Cl)c5)c4c3)cc2)CC1` displayed an EC50 of 530 nM. In assay [1], this compound registered a half-inhibitory concentration (IC50) of over 15 µM. Take `COc1ccc(Nc2ncnc3ccc(-c4ccc(S(=O)(=O)N5CCOCC5)cc4)cc23)cc1Cl`: the EC50 in assay [2] was 820 nM. In assay [1], this compound gave an IC50 of over 15 µM. In assay [2], `N=C(N)c1ccc(OCCCCCOc2ccc(C(=N)N)cc2)cc1` [PENTAMIDINE] registered an EC50 of 3.5 nM. In other words, the single-digit nanomolar range.

`O=S(=O)(c1ccc(-c2ccc3ncnc(Nc4ccc(OCc5ccc(C(F)(F)F)c(F)c5)c(Cl)c4)c3c2)cc1)N1CCOCC1` yielded an EC50 in assay [2] of 540 nM. Also, the IC50 in assay [1] was over 15 µM. The corresponding values for `O=S(=O)(c1ccc(-c2ccc3ncnc(Nc4ccc(OCc5cccc(F)c5)c(Cl)c4)c3c2)cc1)N1CCCCC1` are 320 nM and over 15 µM. Consider `O=S(=O)(c1cccc(-c2ccc3ncnc(Nc4ccc(OCc5cccc(F)c5)c(Cl)c4)c3c2)c1)N1CCCC1`, for which the EC50 in assay [2] turned out to be 250 nM. Also, the IC50 in assay [1] is over 15 µM.

For the compound `O=S(=O)(c1cccc(-c2ccc3ncnc(Nc4ccc(OCc5cccc(F)c5)c(Cl)c4)c3c2)c1)N1CCCCC1`, the EC50 in assay [2] was 460 nM. In assay [1], this compound displayed a 50% inhibitory concentration (IC50) of over 15 µM. `O=C(c1cccc(-c2ccc3ncnc(Nc4ccc(OCc5cccc(F)c5)c(Cl)c4)c3c2)c1)N1CCOCC1` yielded an EC50 in assay [2] of 550 nM.

Compound `O=S(=O)(c1ccc(-c2ccc3ncnc(Nc4ccccc4)c3c2)cc1)N1CCOCC1` had an EC50 in assay [2] of 1440 nM. In assay [1], the IC50 is over 3 µM. The compound `c1ccc(COc2ccc(Nc3ncnc4ccc(-c5cccc(N6CCOCC6)c5)cc34)cc2)cc1` returned an EC50 in assay [2] of 180 nM. In addition, in assay [1], the concentration for half-maximal inhibition (IC50) was over 20 µM. In the case of `Clc1cc(Nc2ncnc3ccc(-c4cccc(N5CCOCC5)c4)cc23)ccc1OCc1ccccc1`, the EC50 in assay [2] was 230 nM. Besides, the concentration for half-maximal inhibition (IC50) in assay [1] is over 20 µM. The corresponding values for `COc1cccc(COc2ccc(Nc3ncnc4ccc(-c5ccc(S(=O)(=O)N6CCOCC6)cc5)cc34)cc2Cl)c1` are 1430 nM and over 15 µM. In assay [2], `Cc1nnc(-c2cccc(-c3ccc4ncnc(Nc5ccc(OCc6cccc(F)c6)c(Cl)c5)c4c3)c2)o1` yielded a concentration for a half-maximal effect (EC50) of 4210 nM. As to `CCNC(=O)c1ccc(-c2ccc3ncnc(Nc4ccc(OCc5cccc(F)c5)c(Cl)c4)c3c2)cc1F`, the EC50 in assay [2] is 3850 nM. Still for that read-out and setting: the figure for `O=c1[nH]cc(-c2ccc3ncnc(Nc4ccc(OCc5cccc(F)c5)c(Cl)c4)c3c2)c(=O)[nH]1` is 22600 nM. Same read-out and setting: the value for `O=S(=O)(CCSCc1ccc(-c2ccc3ncnc(Nc4ccc(OCc5cccc(F)c5)c(Cl)c4)c3c2)o1)c1ccccc1` was 550 nM. Regarding `COc1cc(Nc2ncnc3ccc(-c4ccc(S(=O)(=O)N5CCOCC5)cc4)cc23)ccc1OCc1cccc(F)c1`, the EC50 in assay [2] was found to be 1880 nM. Moreover, in assay [1], the IC50 is over 15 µM. `O=S(=O)(c1ccc(-c2ccc3ncnc(Nc4ccc(OCc5cccc(F)c5)c(Cl)c4)c3c2)cc1)N1CCOCC1` returned an EC50 in assay [2] of 1390 nM. The IC50 in assay [1] is over 15 µM. Consider `Fc1cccc(COc2ccc(Nc3ncnc4ccc(-c5cccc(N6CCCCC6)c5)cc34)cc2Cl)c1`, for which a half-maximal effect in assay [2] (EC50) was put at 760 nM. Besides, the IC50 in assay [1] is over 15 µM.

Compound `O=S(=O)(c1ccc(-c2ccc3ncnc(Nc4ccc(OCc5ccccc5F)c(Cl)c4)c3c2)cc1)N1CCOCC1` had an EC50 in assay [2] of 1650 nM. The compound further displayed a 50% inhibitory concentration (IC50) in assay [1] of over 15 µM. Regarding `O=C(NC1CC1)c1cccc(-c2ccc3ncnc(Nc4ccc(OCc5cccc(F)c5)c(Cl)c4)c3c2)c1`, the EC50 in assay [2] was 4500 nM. Still for that read-out and setting: the value for `Fc1cccc(COc2ccc(Nc3ncnc4ccc(-c5cc6ccccc6s5)cc34)cc2Cl)c1` was 5980 nM; that for `CC1(C)OB(O)c2cc(NC(=O)c3ccc(F)cc3C(F)(F)F)ccc21` [ACOZIBOROLE] was 794 nM. Compound `Fc1cccc(COc2ccc(Nc3ncnc4ccc(-c5ccccc5Oc5ccccc5)cc34)cc2Cl)c1` yielded an EC50 in assay [2] of 5300 nM.

In assay [2], `Fc1cccc(COc2ccc(Nc3ncnc4ccc(-c5ccc(CN6CCCCC6)cc5)cc34)cc2Cl)c1` returned a concentration giving a half-maximal response (EC50) of 1500 nM. The compound `CN1CCCN(S(=O)(=O)c2ccc(-c3ccc4ncnc(Nc5ccc(OCc6cccc(F)c6)c(Cl)c5)c4c3)cc2)CC1` registered an EC50 in assay [2] of 810 nM. Half-maximal inhibition in assay [1] (IC50) was put at 1.81 µM. `Fc1cccc(COc2ccc(Nc3ncnc4ccc(-c5ccc(N6CCCCC6)cc5)cc34)cc2Cl)c1` returned an EC50 in assay [2] of 380 nM. Compound `CN(C)S(=O)(=O)c1ccccc1-c1ccc2ncnc(Nc3ccc(OCc4cccc(F)c4)c(Cl)c3)c2c1` showed an EC50 in assay [2] of 1040 nM. In assay [1], this compound gave an IC50 of over 15 µM.

Compound `O=S(=O)(c1ccc(-c2ccc3ncnc(Nc4ccc(OCc5cc(F)cc(F)c5F)c(Cl)c4)c3c2)cc1)N1CCOCC1` gave an EC50 in assay [2] of 1120 nM. The IC50 in assay [1] was over 3 µM.

These data come from ChEMBL document CHEMBL2346527, “Kinase scaffold repurposing for neglected disease drug discovery: discovery of an efficacious, lapatinib-derived lead compound for trypanosomiasis” (J Med Chem, 2013).
